Experiment [1] is described as follows: Inhibition of beta-lactamase AmpC. In outline: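 Cuvette assay with 1 nM AmpC β-lactamase and 200 µM nitrocefin, Triton X-100 at either 0.00002 or 0.1%. Compound and enzyme preincubated 5 min, then substrate added to start the reaction.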
Experiment [2] is described as follows: Inhibition of beta-lactamase AmpC in presence of 0.1% Triton X-100. Put shortly: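 Cuvette assay with 1 nM AmpC β-lactamase and 200 µM nitrocefin, Triton X-100 at either 0.00002 or 0.1%. Compound and enzyme preincubated 5 min, then substrate added to start the reaction. Nitrocefin hydrolysis read at 482 nm by UV–visible spectrophotometry at room temperature.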

The nature of experiment [3]: Inhibition of chymotrypsin. Put shortly:
(§1)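 Chymotrypsin (28 nM) preincubated 5 min with inhibitor, then reaction started with 200 µM N-succinyl-Ala-Ala-Pro-Phe p-nitroanilide. In the no-preincubation variant, inhibitor and substrate were mixed first and enzyme was added to start. Progress read at 410 nm.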

The nature of experiment [4]: Inhibition of chymotrypsin in presence of 0.1% Triton X-100. In outline: as §1
Experiment [5] in a line: Inhibition of malate dehydrogenase. In outline:
(§2)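 Malate dehydrogenase (2 nM) incubated 5 min with inhibitor, then reaction started with 200 µM oxaloacetic acid plus 200 µM NADH. In the no-preincubation variant, inhibitor, oxaloacetate and NADH were mixed first and enzyme was added last. NADH consumption followed at 340 nm.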

Experiment [6] can be described thus: Inhibition of malate dehydrogenase in presence of 0.1% Triton X-100. In outline: as §2
Experiment [7] addresses T1, Cruzipain (Trypanosoma cruzi, UniProt P25779). The experiment can be described thus: Inhibition of cruzain.
For experiment [8], the target named is T1, Cruzipain. The experiment can be described thus: Inhibition of cruzain in presence of 0.01% Triton X-100. Put shortly: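 Recombinant cruzain (10 nM) in 0.1 M sodium acetate pH 5.5 with 5 mM DTT and 0.01% Triton X-100, substrate 2.5 µM Z-Phe-Arg-AMC. Cleavage read fluorimetrically in 96-well format, excitation 355 nm, emission 460 nm.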

Molecules are shown by their SMILES. A value given as a limit tells only on which side of the number the result lay.

T1 sequence (P25779 whole entry): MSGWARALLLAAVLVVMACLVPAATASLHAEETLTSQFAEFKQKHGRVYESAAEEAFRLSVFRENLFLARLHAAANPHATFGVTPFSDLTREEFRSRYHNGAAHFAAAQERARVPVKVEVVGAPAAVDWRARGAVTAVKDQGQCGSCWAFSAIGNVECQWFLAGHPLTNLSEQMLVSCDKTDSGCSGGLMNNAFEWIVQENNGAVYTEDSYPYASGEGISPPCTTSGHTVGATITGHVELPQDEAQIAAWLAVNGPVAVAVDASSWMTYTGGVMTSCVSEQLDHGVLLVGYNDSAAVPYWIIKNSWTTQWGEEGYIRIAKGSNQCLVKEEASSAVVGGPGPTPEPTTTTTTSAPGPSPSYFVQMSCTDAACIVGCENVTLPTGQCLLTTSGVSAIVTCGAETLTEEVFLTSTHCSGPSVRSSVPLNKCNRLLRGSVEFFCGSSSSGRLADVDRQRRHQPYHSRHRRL

On to `CCOC(=O)C1=C(c2ccccc2)NC(SCC(=O)Nc2ccc(C)cc2)=C(C#N)C1c1ccco1` (stereo not drawn), for which the IC50 (in general, the point on the concentration scale where inhibition reaches its midpoint) was 22 µM in experiment [1]; over 600 µM in experiment [2]; under 1000 nM in experiment [3]; over 600 µM in experiment [4]; 5 µM in experiment [5]; 106 µM in experiment [6]. The IC50 against Cruzipain [7] is under 1000 nM; on Cruzipain [8] it was 120 µM.

The record behind these values is ChEMBL document CHEMBL1142414, “Comprehensive mechanistic analysis of hits from high-throughput and docking screens against beta-lactamase” (J Med Chem, 2008).
